# Experiments:
# Assay type in all cases: biochemical, Prunus dulcis
# [1] = tested on: sweet almond β-glucosidase; experiment: KM as Ki from inhibition of pNPG hydrolysis at […] nm; details: pH 6.3, 0.01 M MES, 0.01 M NaCl, 4.6% v/v DMSO, 25°C; kcat calculated from kcat/KM and KM
# [2] = tested on: sweet almond β-glucosidase; experiment: p-nitrophenolate absorbance at […] nm; details: pH 6.3, 0.01 M MES, 0.01 M NaCl, 4.6% v/v DMSO, 25°C
# [3] = target: sweet almond β-glucosidase; experiment: inhibition of pNPG hydrolysis, p-nitrophenolate at […] nm; details: pNPG about 0.1 mM, pH 6.3, 25°C; not detectably hydrolysed
# [4] = tested on: sweet almond β-glucosidase; experiment: initial velocity, stopped assay, glucose by hexokinase / G6PDH; details: pH 6.3, 0.01 M MES, 0.01 M NaCl, 4.6% v/v DMSO, 25°C, H2O
# In short: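 Chromatographically purified almond enzyme (65 kD), diluted from stock in 0.01 M MES/0.01 M NaCl pH 6.3, added to about 2 μg/mL to start the reaction at 25.0 °C. Thioglucoside substrate came from DMSO stock. Aliquots were withdrawn and glucose measured by coupled yeast hexokinase/L. mesenteroides G6PDH (10 mM ATP, 5 mM MgSO4, 1 mM NAD+, pH 7.5), reading NADH at 340 nm. Km came from non-linear Michaelis-Menten fit.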
smiles,measurement,setting,value
"Cn1c(S[C@@H]2O[C@H](CO)[C@@H](O)[C@H](O)[C@H]2O)nc2ccccc21 [GlcS(N-Me)Biz, 1'-methylbenzimidazol-2'-yl 1-thio-β-D-glucopyranoside]",Km,[1],47 mM
"OC[C@H]1O[C@@H](Sc2nc3ccccc3o2)[C@H](O)[C@@H](O)[C@@H]1O [GlcSBox, 2-benzoxazolyl 1-thio β-D-glucopyranoside]",Km,[1],2.7 mM
"O=[N+]([O-])c1ccc(O[C@@H]2O[C@H](CO)[C@@H](O)[C@H](O)[C@H]2O)cc1 [pNPG, p-nitrophenyl β-D-glucopyranoside]",Km,[2],2.5 mM
"OC[C@H]1O[C@@H](SC2=NCCS2)[C@H](O)[C@@H](O)[C@@H]1O [GlcSTaz, 2-thiazolinyl1-thio-β-D-glucopyranoside]",Ki,[3],8.7 mM
"OC[C@H]1O[C@@H](Sc2nc3ccccc3[nH]2)[C@H](O)[C@@H](O)[C@@H]1O [GlcSBiz, 2'-benzimidazolyl 1-thio-β-D-glucopyranoside]",Km,[4],2.5 mM
